Experiment: Toxicity liver stage against HepG2, at 10uM
Assay type: cell-based
Set-up: test concentration 10 uM, cell line HepG2-A16-CD81EGFP
Conditions: human, HepG2-A16-CD81EGFP cells; read-out: INHIBITION
In short: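 Uninfected HepG2-A16-CD81EGFP cells, 3 × 10^3 per well, 1536-well, plated on prespotted compound at 10 μM final, parasite-free screening media added to match infected plates; puromycin 10 μM positive, DMSO 0.5% negative; run in parallel with 48 h PbLuc assay at 37 °C, 5% CO2; viability by CellTiter-Glo luminescence, normalized to controls.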

CCC1(C)Cc2ccccc2-c2nc(NCCCO)nc(O)c21 (stereo unspecified)
cytotoxicity at 10 µM: 5.42%

Cc1noc([C@@H]2C[C@H](NS(=O)(=O)Cc3ccccc3)CN2C)n1
cytotoxicity at 10 µM: 4.5%

c1coc(-c2nnc([C@H]3CCN(Cc4ccc5c(c4)OCO5)C3)o2)c1
cytotoxicity at 10 µM: -0.0837%

Fc1ccc2nc([C@H]3CCNC3)[nH]c2c1
cytotoxicity at 10 µM: 9.21%

F[C@@H]1CN(CC2CC2)C[C@@H]1OCc1nc2ncccc2[nH]1
cytotoxicity at 10 µM: 5.52%

CC(=O)N1N=C(c2ccccc2)OC1C(=O)NCC(=O)OC(C)(C)C (stereo unspecified)
cytotoxicity at 10 µM: -0.376%

Cc1ccc(S(=O)(=O)N(C)c2ccsc2C(=O)NCC(C)C)cc1
cytotoxicity at 10 µM: 10.6%

CN(C)C(=O)c1nnn(-c2ccc(Br)cc2)n1
cytotoxicity at 10 µM: 7.5%

O=C(CCc1ccccc1Br)N1CC(S(=O)(=O)C2CCCCC2)C1
cytotoxicity at 10 µM: -1.36%

O=C(c1cccs1)N1CCc2nnc(COc3cncnc3)n2CC1
cytotoxicity at 10 µM: 8.13%

CC(=O)N1CCCn2c(nc(CNS(=O)(=O)C3CC3)cc2=O)C1
cytotoxicity at 10 µM: 2.71%

O=C(NCCN1CCCC1)c1ccc2c(-c3nccs3)noc2c1
cytotoxicity at 10 µM: -2.79%

CN(C)S(=O)(=O)N1CCC2(CC1)CC(OCC1CC1)CO2 (stereo unspecified)
cytotoxicity at 10 µM: -2.37%

CO[C@@H]1CCN(c2ncc(F)cn2)[C@H]1Cc1cnn(C)c1
cytotoxicity at 10 µM: -2.63%

Cc1noc([C@@]23CCO[C@@H]2CCN(C(=O)c2c(C)noc2C)C3)n1
cytotoxicity at 10 µM: 8.4%

NC(=O)C1CCN(C(=O)c2cc(-n3cnnn3)ccc2Cl)CC1
cytotoxicity at 10 µM: 12.4%

COc1cccc(NC(=O)Cn2cc(-c3ccccc3)ncc2=O)c1
cytotoxicity at 10 µM: -0.0638%

O=C(c1cc(-n2cnnn2)ccc1Cl)N1CCC2(CC1)OCCO2
cytotoxicity at 10 µM: -1.66%

O=C([C@H]1C[C@H]2OCC[C@H]2N(C(=O)C2CCOCC2)C1)N1CCCCO1
cytotoxicity at 10 µM: -8.28%

CN(C)c1nc2n(c(=O)n1)CCN2C(=O)Nc1ccc(Cl)c(Cl)c1
cytotoxicity at 10 µM: 9.76%

CCOC(=O)c1sc(NC(=O)CCCC(=O)O)c(C#N)c1C
cytotoxicity at 10 µM: 11.6%

COC(=O)CNC(=O)c1cc(-c2ccccc2)nc2ncnn12
cytotoxicity at 10 µM: -5.07%

CCC(C)NC(=O)c1cc(S(=O)(=O)N2CCCC2)c(C)s1 (stereo unspecified)
cytotoxicity at 10 µM: -2.6%

CC(C)C(=O)NCCc1nc(-c2ccncc2)n[nH]1
cytotoxicity at 10 µM: 7.78%

CO[C@@H]1CCC[C@@H](NC(=O)c2cccc(F)c2)[C@H]1O
cytotoxicity at 10 µM: 1.65%

COc1cc(C(=O)NC(C)(C)CN2CCN(C)CC2)c2ccccc2n1
cytotoxicity at 10 µM: -1.41%

Cc1nc(C2CCCCN2C(=O)c2ccccc2)ncc1C(=O)N(C)C (stereo unspecified)
cytotoxicity at 10 µM: 1.9%

Nc1cc(N2CCCC2c2cnccn2)ncn1 (stereo unspecified)
cytotoxicity at 10 µM: 0.153%

CN1CC(=O)N(c2ccccc2)Cc2c(NC3CC3)ncnc21
cytotoxicity at 10 µM: 6.86%

O=C1CC2(CCN(C(=O)C3CCCCC3)C2)Nc2ccccc2N1 (stereo unspecified)
cytotoxicity at 10 µM: 9.13%

Cn1nc(C2CCCN2)c2c(C(=O)NCC(F)(F)F)cc(C3CC3)nc21 (stereo unspecified)
cytotoxicity at 10 µM: 13.1%

CS(=O)(=O)N1CC2(CCCN(C3COC3)C2)Cc2ccccc21 (stereo unspecified)
cytotoxicity at 10 µM: 5.15%

Cn1ccc(CS(=O)(=O)Cc2ccccc2)cc1=O
cytotoxicity at 10 µM: 6.02%

Cn1ccnc1S(=O)(=O)C(C(=O)N1CCCCC1)c1ccccc1 (stereo unspecified)
cytotoxicity at 10 µM: 24.5%

Cc1nc(-c2cc(C(=O)O)co2)cs1
cytotoxicity at 10 µM: 3.39%

CC(C)CCNC(=O)NC(C)c1nncn1C (stereo unspecified)
cytotoxicity at 10 µM: -9.9%

CC(CNC(=O)c1ccncc1F)Oc1ccc(F)cc1 (stereo unspecified)
cytotoxicity at 10 µM: 0.0383%

CCc1nsc(N2CCC3(CC2)OCCO3)n1
cytotoxicity at 10 µM: 2.24%

CS(=O)(=O)CCCNC(=O)C1(c2cccc(Cl)c2)CC1
cytotoxicity at 10 µM: -2.26%

Cn1cc(Br)c(=O)c(NS(=O)(=O)c2ccc3c(c2)CCC3)c1
cytotoxicity at 10 µM: -3.47%

CCC(=O)NCC(c1ccc(SC)cc1)N1CCc2sccc2C1 (stereo unspecified)
cytotoxicity at 10 µM: 4.05%

CCc1ccc(C(=O)N2CCC(c3nncn3CC)CC2)o1
cytotoxicity at 10 µM: 3.14%

Cc1cc(C)cc(OCCN(C)Cc2cscn2)c1
cytotoxicity at 10 µM: 6.56%

NC(=O)CN(Cc1ccc(Br)cc1)C(=O)c1ccccn1
cytotoxicity at 10 µM: 6.85%

Cc1cccnc1NC(=O)NC(CCO)C(C)(C)C (stereo unspecified)
cytotoxicity at 10 µM: 2.3%

CCc1nc(CNC2CCN(S(C)(=O)=O)CC2)cs1
cytotoxicity at 10 µM: 0.684%

CS(=O)(=O)c1nccn1Cc1ccc(F)cc1Cl
cytotoxicity at 10 µM: -4.99%

CC(C)(C)C(=O)N1CCN(C(=O)Nc2cnn(CC(F)F)c2)CC1
cytotoxicity at 10 µM: 9.62%

COCC(=O)NCCc1ccc(Cl)s1
cytotoxicity at 10 µM: 13.4%

Cc1cc(CCC(=O)N2CC[C@H](O)C2)ccc1Br
cytotoxicity at 10 µM: 2.35%

CCn1nc2c(cc1=O)CN(Cc1nc3ccccc3c(=O)[nH]1)CC2
cytotoxicity at 10 µM: -4.71%

CC(C)NC(=O)N1CCC2(CC(=O)N(c3ccccc3)C2)C1 (stereo unspecified)
cytotoxicity at 10 µM: -2.59%

CC(=O)NCC(=O)N1Cc2nccn2CC(CN2CCCC2)C1 (stereo unspecified)
cytotoxicity at 10 µM: 2.34%

C/C=C(\C)CN1CCC2(CCC(=O)N2OCc2ccccc2F)CC1
cytotoxicity at 10 µM: 5.24%

COc1ccc(CC(=O)N2CC[C@@]3(O)CCNC[C@H]3C2)c(OC)c1
cytotoxicity at 10 µM: 4.26%

CCCN(Cc1cccnc1)C(=O)C1CCN(Cc2ccco2)CC1
cytotoxicity at 10 µM: 0.376%

OCCCN1CCc2onc(C(c3ccccc3)c3ccccc3)c2C1
cytotoxicity at 10 µM: -5.51%

CC(C)Oc1cccc(F)c1C(C(=O)O)N1CCCN(C)CC1 (stereo unspecified)
cytotoxicity at 10 µM: 0.992%

CN1CCC2(CCN(S(=O)(=O)c3ccc(-c4cnco4)s3)CC2)C1
cytotoxicity at 10 µM: -0.0395%

CC1CN(c2ccccc2Cl)C(=O)CN1C(=O)c1c[nH]c(=O)c(Cl)c1 (stereo unspecified)
cytotoxicity at 10 µM: 0.345%

NC(=O)[C@@H]1CCCN1C(=O)c1csc(-c2ccc(C(F)(F)F)cc2)n1
cytotoxicity at 10 µM: -2%

CN(Cc1ccccc1)c1cnn(CC2CCCCO2)c(=O)c1 (stereo unspecified)
cytotoxicity at 10 µM: 0.992%

O=C([C@H](O)c1ccccc1)N1CCN(c2cccc(Cl)c2)C(=O)C1
cytotoxicity at 10 µM: -6.17%

Cc1cc2nc(C(C)C)cc(N3CCSCC3)n2n1
cytotoxicity at 10 µM: 3.24%

Cc1cc(C)n(CCCN(C)c2cc(N(C)C)ncn2)n1
cytotoxicity at 10 µM: 3.85%

N#Cc1cc2c(=O)n(CC(O)C(F)(F)F)ccc2[nH]c1=O (stereo unspecified)
cytotoxicity at 10 µM: -1.99%

NC(=O)NCC(=O)N1CCC2(CC1)c1ccccc1CC2O (stereo unspecified)
cytotoxicity at 10 µM: 4.22%

CN(Cc1ccc2c(c1)OCO2)C(=O)NCCc1cnn(C)c1
cytotoxicity at 10 µM: -2.69%

O=C(NCCCn1ccnc1)N1CCCC1c1ccsc1 (stereo unspecified)
cytotoxicity at 10 µM: -6.04%

Cc1nc(C2CCCN2Cc2nnc(C3CC3)o2)no1 (stereo unspecified)
cytotoxicity at 10 µM: -5.97%

COc1ccc(-c2noc(CN3CCOCC3C)n2)cc1OC (stereo unspecified)
cytotoxicity at 10 µM: -7.3%

Cc1cc2c(cc1CNC(Cc1cccs1)c1nccs1)OCO2 (stereo unspecified)
cytotoxicity at 10 µM: 6.76%

CC(C)N1CCC2(CC1)C(=O)N(c1cccnc1)c1c(F)cccc12
cytotoxicity at 10 µM: 7.13%

Cc1c(C2CCCN(C(=O)C3CC3)C2)n2c(nc1=O)CCC2 (stereo unspecified)
cytotoxicity at 10 µM: -1.85%

Cn1ccnc1CN1CCC2(CC1)CC(NC(=O)c1ccccn1)CO2 (stereo unspecified)
cytotoxicity at 10 µM: -2.05%

CN(Cc1ccco1)C1COC2(CCN(Cc3nccs3)CC2)C1 (stereo unspecified)
cytotoxicity at 10 µM: 2.93%

c1cnc(-c2noc(C3CN(Cc4ccsc4)C3)n2)cn1
cytotoxicity at 10 µM: 0.435%

CCCS(=O)(=O)N1Cc2ccnn2CC(c2nc(C)no2)C1 (stereo unspecified)
cytotoxicity at 10 µM: 5.98%

COc1ccc(CN2C[C@H]3C[C@H](CN(C)C)O[C@H]3C2)cc1
cytotoxicity at 10 µM: -7.4%

O=S(=O)(c1cccs1)N1CC[C@H](O)[C@@H]1Cc1ccncc1
cytotoxicity at 10 µM: 3.19%

O=C(C1CCCO1)N1C[C@@H]2CCN(c3cnccn3)C[C@@H]2C1 (stereo partly specified)
cytotoxicity at 10 µM: -0.832%

Source: ChEMBL document CHEMBL4513216, “Probing the Open Global Health Chemical Diversity Library for Multistage-Active Starting Points for Next-Generation Antimalarials” (ACS Infect Dis, 2020)
